Source: ChEMBL document CHEMBL1141540, “Design, synthesis, and evaluation of 1-(N-benzylamino)-2-phenyl-3-(1H-1,2,4-triazol-1-yl)propan-2-ols as antifungal agents” (2008)
≈ marks a conversion by molar mass, not a printed value.

Columns and labels:
Candida albicans = experiment: Antifungal activity against Candida albicans CA98001; type: functional
Method in brief: (§1)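 Growth-inhibition screen against the named strain, following a previously published protocol. The read-out is MIC80, reported in ng mL⁻¹. Fluconazole and itraconazole served as positive controls.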

Aspergillus fumigatus = experiment: Antifungal activity against Aspergillus fumigatus AF98003; type: functional; method in brief: as §1

| SMILES | MIC80 (Candida albicans) [µg/mL] | MIC80 (Aspergillus fumigatus) [µg/mL] |
| --- | --- | --- |
| CN(Cc1ccc(C(F)(F)F)cc1)CC(O)(Cn1cncn1)c1ccc(Cl)cc1Cl (stereo not drawn) | 0.03 (≈ 0.0653 µM) | 21.1 (≈ 46 µM) |
| O=[N+]([O-])c1ccc(CNCC(O)(Cn2cncn2)c2ccc(Cl)cc2Cl)cc1 (stereo not drawn) | 0.006 (≈ 0.0142 µM) | 27 (≈ 64 µM) |
| Nc1ccc(CNCC(O)(Cn2cncn2)c2ccc(Cl)cc2Cl)cc1 (stereo not drawn) | 18.8 (≈ 48 µM) | 3.06 (≈ 7.8 µM) |
| OC(Cn1cncn1)(Cn1cncn1)c1ccc(F)cc1F [FLUCONAZOLE] | 0.19 (≈ 0.62 µM) | – |
| CN(Cc1ccc(N)cc1)CC(O)(Cn1cncn1)c1ccc(Cl)cc1Cl (stereo not drawn) | 0.029 (≈ 0.0714 µM) | 2.32 (≈ 5.71 µM) |
| CN(Cc1ccc(C#N)cc1)CC(O)(Cn1cncn1)c1ccc(Cl)cc1Cl (stereo not drawn) | 0.00037 (≈ 0.000889 µM) | 2.41 (≈ 5.79 µM) |
| N#Cc1ccc(CNCC(O)(Cn2cncn2)c2ccc(Cl)cc2Cl)cc1 (stereo not drawn) | 0.0028 (≈ 0.00696 µM) | 4.02 (≈ 9.99 µM) |
| CCC(C)n1ncn(-c2ccc(N3CCN(c4ccc(OC[C@H]5CO[C@](Cn6cncn6)(c6ccc(Cl)cc6Cl)O5)cc4)CC3)cc2)c1=O (stereo partly drawn) [ITRACONAZOLE] | – | 0.42 (≈ 0.595 µM) |
| CN(Cc1ccc([N+](=O)[O-])cc1)CC(O)(Cn1cncn1)c1ccc(Cl)cc1Cl (stereo not drawn) | 0.0006 (≈ 0.00138 µM) | 1.96 (≈ 4.49 µM) |
| OC(CNCc1ccc(C(F)(F)F)cc1)(Cn1cncn1)c1ccc(Cl)cc1Cl (stereo not drawn) | 0.024 (≈ 0.0539 µM) | 24 (≈ 54 µM) |
